Results: ChEMBL document CHEMBL4020804, “Minor phenolics from Angelica keiskei and their proliferative effects on Hep3B cells” (Bioorg Med Chem Lett, 2017)

Columns and labels:
Hep 3B2 [1] = assay: Proliferative activity against human Hep3B cells assessed as cell viability at 0.1 uM after 4 days by cell counting method relative to control; format: functional; details: 96 h, read-out: Activity
Method in brief: (§1)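 Hep3B kept in DMEM/10% FBS, 37°C, 5% CO2, then seeded at 1×10^5 cells/ml in medium containing compound (0.1–100 μM; DMSO-only control) in monolayer. Cells were checked daily by microscope for attachment and morphology, and counted after 4 days, in triplicate, in three independent experiments. Counts are given as % of the 0 μM group.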

Hep 3B2 [2] = assay: Proliferative activity against human Hep3B cells assessed as cell viability at 1 uM after 4 days by cell counting method relative to control; format: functional; details: 96 h, read-out: Activity; method in brief: as §1
Hep 3B2 [3] = assay: Proliferative activity against human Hep3B cells assessed as cell viability at 10 uM after 4 days by cell counting method relative to control; format: functional; details: 96 h, read-out: Activity; method in brief: as §1
Hep 3B2 [4] = assay: Proliferative activity against human Hep3B cells assessed as cell viability at 100 uM after 4 days by cell counting method relative to control; format: functional; details: 96 h, read-out: Activity; method in brief: as §1
Hep 3B2 [5] = assay: Proliferative activity against human Hep3B cells assessed as cell viability after 4 days by cell counting method; format: functional, cell-based; method in brief: as §1
Hep 3B2 [6] = assay: Cytoprotective activity against GOX-induced oxidative stress in human Hep3B cells assessed as cell survival at 0.1 uM treated for 5 hrs with 15 mU/ml GOX challenge by MTT assay (reference value: 41.51 +/- 1.39%); format: functional; details: read-out: Survival
Hep 3B2 [7] = assay: Cytoprotective activity against GOX-induced oxidative stress in human Hep3B cells assessed as cell survival at 100 uM treated for 5 hrs with 15 mU/ml GOX challenge by MTT assay (reference value: 41.51 +/- 1.39%); format: functional; details: read-out: Survival
Hep 3B2 [8] = assay: Cytoprotective activity against GOX-induced oxidative stress in human Hep3B cells assessed as cell survival at 1 uM treated for 5 hrs with 15 mU/ml GOX challenge by MTT assay (reference value: 41.51 +/- 1.39%); format: functional; details: read-out: Survival
Hep 3B2 [9] = assay: Cytoprotective activity against GOX-induced oxidative stress in human Hep3B cells assessed as cell survival at 10 uM treated for 5 hrs with 15 mU/ml GOX challenge by MTT assay (reference value: 41.51 +/- 1.39%); format: functional; details: read-out: Survival
NIH3T3 [10] = assay: Cytoprotective activity against GOX-induced oxidative stress in mouse NIH/3T3 cells assessed as cell survival at 0.1 uM treated for 5 hrs with 15 mU/ml GOX challenge by MTT assay (reference value: 42.71 +/- 2.10%); format: functional; details: NIH3T3, 5 h, read-out: Survival
Hep 3B2 [11] = assay: Cytoprotective activity against GOX-induced oxidative stress in human Hep3B cells assessed as increase in cell survival treated for 5 hrs with 15 mU/ml GOX challenge by MTT assay; format: functional, cell-based
Method in brief: (§2)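 Cells plated at 7×10^4 per well; next day exposed for 5 h to compound (0.1–100 μM) with 15 mU/ml glucose oxidase in growth medium. Viability expressed relative to GOX-free cells; α-tocopherol positive control.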

NIH3T3 [12] = assay: Cytoprotective activity against GOX-induced oxidative stress in mouse NIH/3T3 cells assessed as cell survival at 1 uM treated for 5 hrs with 15 mU/ml GOX challenge by MTT assay (reference value: 42.71 +/- 2.10%); format: functional; details: NIH3T3, 5 h, read-out: Survival
NIH3T3 [13] = assay: Cytoprotective activity against GOX-induced oxidative stress in mouse NIH/3T3 cells assessed as cell survival at 10 uM treated for 5 hrs with 15 mU/ml GOX challenge by MTT assay (reference value: 42.71 +/- 2.10%); format: functional; details: NIH3T3, 5 h, read-out: Survival
NIH3T3 [14] = assay: Cytoprotective activity against GOX-induced oxidative stress in mouse NIH/3T3 cells assessed as cell survival at 100 uM treated for 5 hrs with 15 mU/ml GOX challenge by MTT assay (reference value: 42.71 +/- 2.10%); format: functional; details: NIH3T3, 5 h, read-out: Survival
NIH3T3 [15] = assay: Cytoprotective activity against GOX-induced oxidative stress in mouse NIH/3T3 cells assessed as increase in cell survival treated for 5 hrs with 15 mU/ml GOX challenge by MTT assay; format: functional, cell-based; method in brief: as §2
Hep 3B2 [16] = assay: Cytoprotective activity against GOX-induced cytotoxicity in human Hep3B cells assessed as LDH release at 0.1 uM treated for 5 hrs with 15 mU/ml GOX challenge by spectrophotometric method (reference value: 60.94 +/- 1.18%); format: functional
Hep 3B2 [17] = assay: Cytoprotective activity against GOX-induced cytotoxicity in human Hep3B cells assessed as LDH release at 1 uM treated for 5 hrs with 15 mU/ml GOX challenge by spectrophotometric method (reference value: 60.94 +/- 1.18%); format: functional
Hep 3B2 [18] = assay: Cytoprotective activity against GOX-induced cytotoxicity in human Hep3B cells assessed as LDH release at 10 uM treated for 5 hrs with 15 mU/ml GOX challenge by spectrophotometric method (reference value: 60.94 +/- 1.18%); format: functional
Hep 3B2 [19] = assay: Cytoprotective activity against GOX-induced cytotoxicity in human Hep3B cells assessed as LDH release at 100 uM treated for 5 hrs with 15 mU/ml GOX challenge by spectrophotometric method (reference value: 60.94 +/- 1.18%); format: functional
Hep 3B2 [20] = assay: Cytoprotective activity against GOX-induced cytotoxicity in human Hep3B cells assessed as decrease in LDH release treated for 5 hrs with 15 mU/ml GOX challenge by spectrophotometric method; format: functional, cell-based
NIH3T3 [21] = assay: Cytoprotective activity against GOX-induced cytotoxicity in mouse NIH/3T3 cells assessed as LDH release at 0.1 uM treated for 5 hrs with 15 mU/ml GOX challenge by spectrophotometric method (reference value: 63.34 +/- 1.85%); format: functional
NIH3T3 [22] = assay: Cytoprotective activity against GOX-induced cytotoxicity in mouse NIH/3T3 cells assessed as LDH release at 1 uM treated for 5 hrs with 15 mU/ml GOX challenge by spectrophotometric method (reference value: 63.34 +/- 1.85%); format: functional
NIH3T3 [23] = assay: Cytoprotective activity against GOX-induced cytotoxicity in mouse NIH/3T3 cells assessed as LDH release at 10 uM treated for 5 hrs with 15 mU/ml GOX challenge by spectrophotometric method (reference value: 63.34 +/- 1.85%); format: functional
NIH3T3 [24] = assay: Cytoprotective activity against GOX-induced cytotoxicity in mouse NIH/3T3 cells assessed as LDH release at 100 uM treated for 5 hrs with 15 mU/ml GOX challenge by spectrophotometric method (reference value: 63.34 +/- 1.85%); format: functional
NIH3T3 [25] = assay: Cytoprotective activity against GOX-induced cytotoxicity in mouse NIH/3T3 cells assessed as decrease in LDH release treated for 5 hrs with 15 mU/ml GOX challenge by spectrophotometric method; format: functional, cell-based
Hep 3B2 [26] = assay: Cytotoxicity against human Hep3B cells assessed as effect on cell attachment at 0.1 to 100 uM measured every day during 4 days incubation period by microscopic method; format: cell-based; details: hep 3b2, 96 h; method in brief: as §1
Hep 3B2 [27] = assay: Cytotoxicity against human Hep3B cells assessed as effect on cell morphology at 0.1 to 100 uM measured every day during 4 days incubation period by microscopic method; format: cell-based; details: hep 3b2, 96 h; method in brief: as §1

Structure (SMILES) | viability at 0.1 µM (Hep 3B2 [6]) | viability at 100 µM (Hep 3B2 [7]) | viability at 1 µM (Hep 3B2 [8]) | viability at 10 µM (Hep 3B2 [9]) | viability at 0.1 µM (NIH3T3 [10]) | Activity (Hep 3B2 [11]) | viability at 1 µM (NIH3T3 [12]) | viability at 10 µM (NIH3T3 [13]) | viability at 100 µM (NIH3T3 [14]) | Activity (NIH3T3 [15]) | Activity (Hep 3B2 [16]) | Activity (Hep 3B2 [17]) | Activity (Hep 3B2 [18]) | Activity (Hep 3B2 [19]) | Activity (Hep 3B2 [20]) | Activity (NIH3T3 [21]) | Activity (NIH3T3 [22]) | Activity (NIH3T3 [23]) | Activity (NIH3T3 [24]) | Activity (NIH3T3 [25]) | further results
CC(C)C(=O)O[C@@H]1Cc2c(ccc3ccc(=O)oc23)OC1(C)C | 44.8% | 82.3% | 56.1% | 66.5% | 45.7% | Dose-dependent effect | 55.6% | 67.4% | 83.1% | Dose-dependent effect | 28.99% | 23.78% | 18.04% | 7.64% | Dose-dependent effect | 31.31% | 25.89% | 19.53% | 8.13% | Dose-dependent effect | viability at 0.1 µM (Hep 3B2 [1]): 100%; viability at 1 µM (Hep 3B2 [2]): 101%; viability at 10 µM (Hep 3B2 [3]): 110%; viability at 100 µM (Hep 3B2 [4]): 147%; Activity (Hep 3B2 [5]): Dose-dependent effect; Activity (Hep 3B2 [26]): Non-Toxic; Activity (Hep 3B2 [27]): Non-Toxic
C/C=C(/C)C(=O)O[C@@H]1c2c(ccc3ccc(=O)oc23)OC(C)(C)[C@@H]1O[C@@H]1O[C@H](CO)[C@@H](O)[C@H](O)[C@H]1O | 59.2% | 91.2% | 65.3% | 76.9% | 58.6% | Dose-dependent effect | 64.5% | 75.8% | 93.8% | Dose-dependent effect | 28.01% | 19.57% | 10.28% | 6.16% | Dose-dependent effect | 29.9% | 21.12% | 9.25% | 5.75% | Dose-dependent effect | viability at 0.1 µM (Hep 3B2 [1]): 101%; viability at 1 µM (Hep 3B2 [2]): 102%; viability at 10 µM (Hep 3B2 [3]): 113%; viability at 100 µM (Hep 3B2 [4]): 114%; Activity (Hep 3B2 [5]): Dose-dependent effect; Activity (Hep 3B2 [26]): Non-Toxic; Activity (Hep 3B2 [27]): Non-Toxic
CO[C@H]1c2c(ccc3ccc(=O)oc23)O[C@@H]1C(C)(C)O | 69.2% | 112% | 87.1% | 100% | 69% | Dose-dependent effect | 93% | 118% | 129% | Dose-dependent effect | 14.07% | 10.56% | 5.66% | 2.59% | Dose-dependent effect | 15.41% | 6.59% | 4.2% | 1.89% | Dose-dependent effect | viability at 0.1 µM (Hep 3B2 [1]): 106%; viability at 1 µM (Hep 3B2 [2]): 118%; viability at 10 µM (Hep 3B2 [3]): 147%; viability at 100 µM (Hep 3B2 [4]): 163%; Activity (Hep 3B2 [5]): Dose-dependent effect; Activity (Hep 3B2 [26]): Non-Toxic; Activity (Hep 3B2 [27]): Non-Toxic
Cc1c(C)c2c(c(C)c1O)CC[C@@](C)(CCC[C@H](C)CCC[C@H](C)CCCC(C)C)O2 [ALPHA-TOCOPHEROL] | 62.2% | 79.6% | 66.8% | 70.7% | 61.2% | Dose-dependent effect | 65.8% | 69.1% | 77.9% | Dose-dependent effect | 25.13% | 21.14% | 18.89% | 13% | Dose-dependent effect | 26.51% | 22.37% | 15.02% | 10.51% | Dose-dependent effect | 
